Assay [1] can be described thus: Displacement of [3H]flumazenil from bovine brain cortex GABAA/Bz receptor. Also on record: species or system Bos taurus. In outline:
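Bovine cerebral cortex membranes in 50 mM Tris-citrate pH 7.4, [3H]Ro 15-1788 (70.8 Ci/mmol) as radioligand. […] At least six concentrations used, curve-fitted, Ki by Cheng–Prusoff; means ± SEM of five determinations in triplicate.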

In assay [2] the target is GABA-A receptor alpha-5/beta-2/gamma-2 (Rattus norvegicus). The assay can be described thus: Displacement of [3H]Ro-151788 from rat recombinant GABA alpha-5-beta-2-gamma-2 receptor expressed in HEK293 cells.
The target in assay [3] is GABA-A receptor; alpha-1/beta-2/gamma-2 (Rattus norvegicus, UniProt P18508+P62813+P63138). The assay can be described thus: Displacement of [3H]Ro15-1788 from rat recombinant GABA alpha-1-beta-2-gamma-2 receptor expressed in HEK293 cells. The format is cell-based. In outline:
(§1)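 Crude membranes from clonal mammalian cells expressing recombinant subtypes, grown in MEM/EBSS with 10% FCS at 37 °C, 5% CO2. Membranes resuspended in 10 mM potassium phosphate pH 7.4 with 100 mM KCl. Ki from three independent experiments run in triplicate, means ± SEM.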

Assay [4] concerns Mus musculus. The experiment in a line: Effect on motor coordination in CD1 Albino mouse assessed as number of falls in 30 secs at 10 mg/kg, po […] by rotarod test relative to control. The format is functional.
The subject of assay [5] is Mus musculus. The assay can be described thus: Anticonvulsant activity against pentylenetetrazole-induced seizure in CD1 Albino mouse assessed as latency at 3 mg/kg, po. The format is functional. In outline:
(§2)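 Male CD-1 mice (22–24 g) dosed po in 1% carboxymethylcellulose (10 ml/kg); PTZ 90 mg/kg sc given 30 min later. Occurrence of clonic generalized convulsions noted over 30 min and expressed as percent of animals protected; latency (s) also recorded. Means ± SEM; ANOVA with Scheffe post-hoc test, Student's two-tailed t-test for pairs of means.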

For assay [6], the system named is Mus musculus. The assay can be described thus: Anticonvulsant activity against pentylenetetrazole-induced seizure in CD1 Albino mouse at 10 mg/kg, po. The format is functional. A digest of the protocol: as §2
Assay [7] concerns Mus musculus. The assay can be described thus: Anticonvulsant activity against pentylenetetrazole-induced seizure in CD1 Albino mouse at 30 mg/kg, po. The format is functional. A digest of the protocol:
as §2

Assay [8] has as its system Mus musculus. The experiment in a line: Effect on motor coordination in CD1 Albino mouse assessed as number of falls in 30 secs at 3 mg/kg, po […] by rotarod test relative to control. The format is functional.
Assay [9] has as its target GABA A receptor alpha-3/beta-2/gamma-2 (Rattus norvegicus, UniProt P18508+P20236+P63138). The experiment in a line: Displacement of [3H]Ro15-1788 from rat recombinant GABA alpha-3-beta-2-gamma-2 receptor expressed in HEK293 cells. The format is cell-based. A digest of the protocol:
as §1

For assay [10], the system named is Mus musculus. The experiment in a line: Anticonvulsant activity against pentylenetetrazole-induced seizure in CD1 Albino mouse at 3 mg/kg, po. The format is functional. In outline: as §2
For assay [11], the system named is Mus musculus. The assay can be described thus: Effect on motor coordination in CD1 Albino mouse assessed as number of falls in 30 secs at 30 mg/kg, po […] by rotarod test relative to control. The format is functional.
The species entered for assay [12] is Mus musculus. The assay can be described thus: Anxiogenic-like effect in CD1 Albino mouse assessed as decrease in time spent in light compartment in light-dark box test. The format is functional, organism-based. In outline: (§3)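 Light/dark box test in male CD-1 mice dosed 30 min beforehand in 1% CMC vehicle. Number of transfers between compartments and time spent in the illuminated side counted over 5 min. Statistics by ANOVA with Fischer's test versus controls.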

Assay [13] relates to Mus musculus. The assay can be described thus: Effect on learning and memory performance in CD1 Albino mouse assessed as cognition enhancement at 10 mg/kg, po. The format is functional, organism-based. Also on record: dose 10 mg/kg. In outline:
(§4)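 Passive avoidance test in male CD-1 mice dosed po 30 min before training, with retention tested 24 h later. Read-out was the difference in latency (s) to enter the dark compartment between training and retention. Means ± SEM of 9–10 mice; ANOVA with Fischer's test.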

Assay [14] concerns Mus musculus. The assay can be described thus: Effect on learning and memory performance in CD1 Albino mouse assessed as cognition enhancement at 3 mg/kg, po. The format is functional, organism-based. Also on record: dose 3 mg/kg. In outline:
as §4

The test system of assay [15] is Mus musculus. The experiment in a line: Anxiogenic-like effect in CD1 Albino mouse assessed as decrease in number of transfers from one compartment to another at 10 mg/kg in light-dark box test. The format is functional, organism-based. Also on record: dose 10 mg/kg. In outline: as §3
For assay [16], the system named is Mus musculus. The experiment in a line: Decrease in ethanol-induced sleeping time in CD1 Albino mouse at 10 mg/kg, po relative to control. The format is functional, organism-based. Also on record: dose 10 mg/kg. A digest of the protocol: (§5)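 Male CD-1 mice given drug po in 1% CMC, then ethanol 4 g/kg ip 30 min later. Sleep time taken as duration of loss of righting reflex, capped at 210 min. Means ± SEM of 5–16 mice; ANOVA with Fischer's test versus controls.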

Assay [17] has as its system Mus musculus. The assay can be described thus: Decrease in ethanol-induced sleeping time in CD1 Albino mouse at 3 mg/kg, po relative to control. The format is functional, organism-based. Also on record: dose 3 mg/kg. A digest of the protocol:
as §5

Calls of active or inactive are those of the source. The rule behind the calls is not given here.

Chain of GABA-A receptor; alpha-1/beta-2/gamma-2 (P18508 whole entry): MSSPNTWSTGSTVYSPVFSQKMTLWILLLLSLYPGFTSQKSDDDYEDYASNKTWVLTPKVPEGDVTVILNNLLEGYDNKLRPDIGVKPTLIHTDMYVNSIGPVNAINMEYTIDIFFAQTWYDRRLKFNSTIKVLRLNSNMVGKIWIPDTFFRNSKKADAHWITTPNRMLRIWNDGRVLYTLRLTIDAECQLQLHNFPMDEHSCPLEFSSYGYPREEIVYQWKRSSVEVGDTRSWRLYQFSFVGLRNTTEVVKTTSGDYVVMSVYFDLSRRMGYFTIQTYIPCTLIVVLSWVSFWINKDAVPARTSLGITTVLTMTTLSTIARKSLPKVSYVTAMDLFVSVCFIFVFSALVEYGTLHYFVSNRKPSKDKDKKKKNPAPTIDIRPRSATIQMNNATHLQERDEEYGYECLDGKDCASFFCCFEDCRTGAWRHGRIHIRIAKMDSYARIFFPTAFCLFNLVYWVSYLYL
Chain of GABA-A receptor; alpha-1/beta-2/gamma-2 (P62813 whole entry): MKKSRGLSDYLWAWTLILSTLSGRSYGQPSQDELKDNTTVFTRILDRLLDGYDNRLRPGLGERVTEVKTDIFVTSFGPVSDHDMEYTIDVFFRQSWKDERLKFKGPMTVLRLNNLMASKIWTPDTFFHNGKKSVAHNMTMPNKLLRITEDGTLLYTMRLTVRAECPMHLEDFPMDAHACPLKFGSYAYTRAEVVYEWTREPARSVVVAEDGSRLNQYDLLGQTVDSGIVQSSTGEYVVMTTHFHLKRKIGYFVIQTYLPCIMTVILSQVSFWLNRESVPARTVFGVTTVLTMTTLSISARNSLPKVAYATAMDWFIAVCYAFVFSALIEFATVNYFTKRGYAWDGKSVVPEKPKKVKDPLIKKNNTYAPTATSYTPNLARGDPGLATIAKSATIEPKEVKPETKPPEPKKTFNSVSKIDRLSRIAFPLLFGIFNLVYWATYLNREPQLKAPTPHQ
Chain of GABA-A receptor; alpha-1/beta-2/gamma-2 (P63138 whole entry): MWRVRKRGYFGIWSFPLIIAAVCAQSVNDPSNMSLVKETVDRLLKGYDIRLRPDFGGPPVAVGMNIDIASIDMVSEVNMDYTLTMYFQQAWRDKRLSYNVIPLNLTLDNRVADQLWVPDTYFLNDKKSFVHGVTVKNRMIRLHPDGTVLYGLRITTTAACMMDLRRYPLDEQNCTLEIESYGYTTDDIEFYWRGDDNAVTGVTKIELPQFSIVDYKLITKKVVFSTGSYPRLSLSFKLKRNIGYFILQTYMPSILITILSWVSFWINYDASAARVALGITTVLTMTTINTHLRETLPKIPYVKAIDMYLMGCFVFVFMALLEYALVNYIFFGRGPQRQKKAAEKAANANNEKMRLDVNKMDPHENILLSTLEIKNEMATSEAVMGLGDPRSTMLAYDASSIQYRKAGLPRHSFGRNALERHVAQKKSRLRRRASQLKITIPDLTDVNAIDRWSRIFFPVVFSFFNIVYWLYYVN
Chain of GABA A receptor alpha-3/beta-2/gamma-2 (P18508 whole entry): as the sequence (P18508 whole entry) above
Chain of GABA A receptor alpha-3/beta-2/gamma-2 (P20236 whole entry): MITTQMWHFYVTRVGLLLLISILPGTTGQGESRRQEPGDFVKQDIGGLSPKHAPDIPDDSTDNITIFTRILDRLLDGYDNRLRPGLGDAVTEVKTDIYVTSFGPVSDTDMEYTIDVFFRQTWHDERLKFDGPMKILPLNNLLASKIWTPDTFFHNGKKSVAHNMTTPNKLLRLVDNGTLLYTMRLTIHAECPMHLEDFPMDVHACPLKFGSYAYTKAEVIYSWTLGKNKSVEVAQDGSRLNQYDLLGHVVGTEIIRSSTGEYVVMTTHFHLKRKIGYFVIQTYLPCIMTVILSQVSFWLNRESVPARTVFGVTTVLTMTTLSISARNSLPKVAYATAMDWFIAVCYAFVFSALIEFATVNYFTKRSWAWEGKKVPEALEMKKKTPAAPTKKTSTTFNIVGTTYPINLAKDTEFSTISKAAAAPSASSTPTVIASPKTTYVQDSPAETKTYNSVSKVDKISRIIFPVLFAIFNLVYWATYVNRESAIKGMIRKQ
Chain of GABA A receptor alpha-3/beta-2/gamma-2 (P63138 whole entry): as the sequence (P63138 whole entry) above

For the molecule `CCCCCOc1ccc2c(c1)n1ncc(I)c1n[n+]2[O-]`, the inhibition constant Ki in [1] came out at 6.5 nM.
In assay [1], `[O-][n+]1nc2c(I)cnn2c2cc(O)ccc21` showed a Ki of 1700 nM.
The same measure, in the same setting: the result for `[O-][n+]1nc2c(I)cnn2c2cc(Br)ccc21` reads 14 nM; that for `[O-][n+]1nc2c(Br)cnn2c2cc(I)ccc21`, 81 nM.
Same read-out and setting: the result for `Clc1ccc2nnc3c(I)cnn3c2c1` reads 22.8 nM; that for `[O-][n+]1nc2c(I)cnn2c2cc(OCC3CC3)ccc21`, 7.6 nM; that for `CCOc1ccc2n[n+]([O-])c3c(Br)cnn3c2c1`, 15.6 nM.
In [1], `[O-][n+]1nc2c(Cl)cnn2c2cc(I)ccc21` displayed a Ki of 202 nM.
With `CCOc1ccc2nnc3c(I)cnn3c2c1`, the Ki was 95 nM in [2], 13.8 nM in [3], 18 nM in assay [1] and 133 nM in [9]. For the same molecule, the Activity turned out to be 0.7 in assay [4]; 237.7 s in assay [5]; 0% in assay [6]; 0% in assay [7]; 0.3 in assay [8]; 0% in assay [10].
`Cc1ccc2c(c1)n1ncc(I)c1n[n+]2[O-]` returned an inhibition constant Ki in [1] of 12 nM.
For `[O-][n+]1nc2c(Cl)cnn2c2cc(Cl)ccc21`, the Ki in assay [1] is 374 nM.
Same read-out and setting: the result for `CSc1ccc2c(c1)n1ncc(I)c1n[n+]2[O-]` reads 15.8 nM; that for `CCCCOc1ccc2c(c1)n1ncc(I)c1n[n+]2[O-]`, 5.4 nM; that for `[O-][n+]1nc2c(Cl)cnn2c2cc(Br)ccc21`, 332 nM.
Same read-out and setting: to `[O-][n+]1nc2c(Br)cnn2c2cc(Br)ccc21` belongs 73 nM; to `[O-][n+]1nc2c(Br)cnn2c2cc(Cl)ccc21`, 120 nM; to `[O-][n+]1nc2c(I)cnn2c2cc(I)ccc21`, 14 nM.
Same read-out and setting: to `CCCOc1ccc2c(c1)n1ncc(I)c1n[n+]2[O-]` belongs 12 nM; to `C#CCOc1ccc2c(c1)n1ncc(I)c1n[n+]2[O-]`, 0.8 nM.
For `CCOc1ccc2n[n+]([O-])c3c(I)cnn3c2c1`, the inhibitory constant (Ki) in assay [2] came out at 70 nM; in [3] it was 2.6 nM; in assay [1], 1.7 nM; in assay [9] it was 12.3 nM. Further, the Activity in assay [11] worked out at 0.6; in [4] it was 0.4; in assay [5], 293.4 s; in assay [6], 12.5%; in [10], 0%. Moreover, the result in assay [12], in assay [13] and in assay [14] was Active.
In turn, `CN1C(=O)CN=C(c2ccccc2)c2cc(Cl)ccc21` [DIAZEPAM] showed a Ki in assay [1] of 10 nM. Moreover, the Activity in assay [8] came out at 1.2; in [10], 100%.
With `CCOc1ccc2c(c1)n1ncc(Cl)c1n[n+]2[O-]`, the affinity in [1] corresponds to a Ki of 160 nM.
Same read-out and setting: to `CC(C)Oc1ccc2c(c1)n1ncc(I)c1n[n+]2[O-]` belongs 42 nM.
Still for that read-out and setting: the result for `[O-][n+]1nc2c(I)cnn2c2cc(OCCCl)ccc21` reads 62 nM; that for `CCOc1ccc2c(c1)n1ncc(Br)c1n[n+]2[O-]`, 36.9 nM.
Still for that read-out and setting: the result for `Cc1ccc2c(c1)n1ncc(Br)c1n[n+]2[O-]` reads 53.2 nM; that for `COc1ccc2c(c1)n1ncc(I)c1n[n+]2[O-]`, 13.5 nM; that for `COCCOc1ccc2c(c1)n1ncc(I)c1n[n+]2[O-]`, 37 nM.
Turning to `CCOc1ccc2c(c1)n1ncc(I)c1n[n+]2[O-]`, the Ki in assay [2] came out at 99 nM; in [3], 4.1 nM; in assay [1], 4.8 nM; in [9], 34 nM. Moreover, the result in assay [15], in [12], in [16], in assay [13], in assay [17] and in assay [14] was Active. In addition, the Activity in assay [11] is listed as 0.2; in assay [4], 0.2; in assay [6], 0%; in assay [7], 0%; in assay [8], 0.2; in [10] it was 10%.
For `Cc1ccc2c(c1)n1ncc(Cl)c1n[n+]2[O-]`, in assay [1], the inhibition constant Ki stood at 196 nM.
Still for that read-out and setting: to `CN(C)CCOc1ccc2c(c1)n1ncc(I)c1n[n+]2[O-]` belongs 233 nM.

For the origin of these results see ChEMBL document CHEMBL1142927, “Novel 3-iodo-8-ethoxypyrazolo[5,1-c][1,2,4]benzotriazine 5-oxide as promising lead for design of alpha5-inverse agonist useful tools for therapy of mnemonic damage” (Bioorg Med Chem, 2007).
